Measurements published in the array DNA melting data of Ke et al. (doi:10.1101/2024.01.08.574731).

Columns and labels:
[1] = melting temperature; fluorescence melt of hairpins on a sequencing array, two-state fit, raised by 9.35 °C to match UV melts; conditions: sodium 0.088 M
Summary of the method: (§1)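 Bootstrapped two-state fits yielded melting temperature and folding enthalpy for library hairpins. Cy3 fluorescence, with annealed Cy3 and quencher oligos, was imaged on a sequenced MiSeq flow cell in 50 mM Na-HEPES pH 8.0, 25 mM NaCl in 2.5 °C steps up to 60 °C, and normalised to pre-quench Cy3 and to control constructs. Four replicates were combined by inverse variance, and fitted temperatures were raised by 9.35 °C to match UV melts.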

[2] = folding enthalpy; higher = less favourable; fluorescence melt of hairpins on a sequencing array, two-state fit; conditions: sodium 0.088 M
Summary of the method: as §1

Sequence	Tm [1] [°C]	folding enthalpy [2] [kcal/mol]
GACAAGGGAAACCTTGTC (((((((....)))))))	59.4	-40.4
GCTGGGCGAAAGCTCGGC ((.(.((....)).).))	60.3	-32.5
GATCAGAATACTGATC ((((((....))))))	47.4	-39.2
GATCCATCCCTGGATC ((((((....))))))	51	-35.4
GCGATGACGAAAGTCCGC (((..(((....))))))	52	-20
GACAGGGGAAACCTTGTC ((((.((....)).))))	45.2	-32.4
GGGCCTGGAAACAGGTCC ((.((((....)))).))	65	-36.4
GATCAAAGTCTTGATC ((((((....))))))	41.7	-31.1
GTCTTAGGAAACTAAGAC (((((((....)))))))	53.7	-38.4
GGTGGGCCGAAAGGCACC (((..(((....))))))	50.5	-10.5
GATCTACAGGTAGATC ((((((....))))))	48.8	-37.6
GCTGAGCGAAAGCTTGGC ((..(((....)))..))	55.4	-20.9
GTATTGCGAAAGCACTAC (((.(((....))).)))	39.4	-21.5
GATCGTGGAAACACGACC (.(((((....))))).)	41.7	-13.3
GATCTTGATAAAGATC ((((((....))))))	52.1	-40.9
CGTTCGGAAACGATGACG ((((((....)))..)))	39	-20
GCATGGCGAAAGCCTTGC (((.(((....))).)))	60.8	-35.4
GCGGCGCGAAAGCCCAGC ((.(.((....)).).))	53	-15.3
GAGGAGGGAAACCTCCCC (.(((((....))))).)	40.9	-11.8
GCTTAGCGAAAGCCAGGC ((.(.((....)).).))	34.5	-12.6
GCCCGGCGAAAGCCTGGC (((.(((....))).)))	64.6	-25.8
GTAGGCGGAAACGCCCAC ((.((((....)))).))	41.1	-10.2
GCAATGCGAAAGCAGAGC ((..(((....)))..))	55	-19.5

Sequence	Tm [1] [°C]	folding enthalpy [2] [kcal/mol]
GAGCGCCGAAAGGCCTC (((.(((....))))))	59.8	-14.6
GGAGATGGAAACATTTCC (((.(((....))).)))	39.2	-32.9
GAAAACGAAAGTTCGTTC ((((((....)))..)))	25.1	-10.8
GCTGCACGAAAGTGGAGC (((.(((....))).)))	65.6	-34.2
GCGATCGAAAGATGACGC ((((((....)))..)))	44.1	-28.3
GTCGTGCGAAAGCATGAC (((.(((....))).)))	66.3	-34.8
GGCTCAGGAAACTGGGCC (((.(((....))).)))	58.3	-43.7
GTTAGGGGAAACTCTAAC (((((.(....).)))))	38.3	-29.2
GGGAAAGGAAACCTTCCC (((((.(....).)))))	39.2	-28.2
GTTGTGGGAAACCATGAC ((..(((....)))..))	34.7	-30.4
GATCGTAGCCACGATC ((((((....))))))	56.2	-39.3
GCATGCGAAAGCATTTGC ((((((....)))..)))	42.3	-14.4
GCTCGGCGAAAGCCAAGC (((.(((....))).)))	52.4	-35.8
GATCTAGCCATAGATC ((((((....))))))	49.3	-41
GATCGTCCCAACGATC ((((((....))))))	55.6	-40.2
GCATACGAAAGTAGATGC ((((((....)))..)))	41.1	-27.1
CGTTGTCGGAAACGAACG (((..(((....))))))	35.1	-11.6
GTCGCTGGAAACAGCGGC (.(((((....))))).)	65.6	-23.4
GGCTATGGAAACATGGTC (.(.(((....))).).)	35.7	-23.9
GTCTGGGGAAACTCAGGC (.(((.(....).))).)	35.8	-23.3
GATCGTGCCACGATC ((((((...))))))	57.8	-35.8
GATCAGTACACTGATC ((((((....))))))	54.7	-36.4
CTAACGAAAGTTAG (((((....)))))	49.4	-23.9

Sequence	Tm [1] [°C]	folding enthalpy [2] [kcal/mol]
GATCTTACCAAGATC ((((((...))))))	45.6	-33
GGTCACGAAAGTGCTACC ((((((....)))..)))	36.3	-15.6
GCTATGCGAAAGCCTGGC ((.(.((....)).).))	36.9	-18.8
GTCAAAGCGAAAGCTGAC (((..(((....))))))	48.1	-21.2
GTGTAACGAAAGTTCAC (((.(((....))))))	44.6	-20
GCATTGCGAAAGCAACGC ((.((((....)))).))	60.4	-26.7
GATATTCCGAAAGGAATC (((..(((....))))))	32.7	-11.4
GGGGGCGAAAGCCTCCC ((((((....))).)))	66.1	-15.7
GCCCACGAAAGTGATGGC ((((((....)))..)))	50.6	-29.4
GGATGCGAAAGCATCTCC ((((((....)))..)))	52.6	-9.29
GTAGGCCGAAAGGCTAC (((.(((....))))))	50.6	-15.1
GACGACGGAAACGTCATC ((.((((....)))).))	38.8	-15.7
ATACGGAAACGTAT (((((....)))))	43.5	-21.8
GCGTGTGACGC ((((...))))	53.4	-23.8
GCTAAGCGAAAGCTACGC ((..(((....)))..))	39.2	-13.2
GTGCGCGAAAGCGCCAC ((((((....))).)))	52.2	-8.65
GAGGCAGGAAACTGTCTC (((.(((....))).)))	50.2	-34.1
GTACCCGAAAGGGTCTAC ((((((....)))..)))	42.2	-10.7
CGACATCGGAAACGATCG (((..(((....))))))	34	-12.7
GGAGTCCGAAAGGATTCC (((.(((....))).)))	55.7	-47.8
GATCGCACGAGCGATC ((((((....))))))	68.4	-31.7
GACGACGGAAACGCCGTC ((((.((....)).))))	56.4	-31.4
GGCACACGAAAGTGCGCC (((.(((....))).)))	66.7	-36.9

Sequence	Tm [1] [°C]	folding enthalpy [2] [kcal/mol]
GATAACGAAAGTTATATC ((((((....)))..)))	38.9	-16
GATCCCTTTTGGGATC ((((((....))))))	60.1	-38.3
GATCATCACAATGATC ((((((....))))))	47.7	-44.1
GGCGTCGAAAGACAAGCC ((((((....)))..)))	55.2	-43.4
GAAAGGGGAAACTCTTTC (((((.(....).)))))	36.3	-25
GCCTGGCGAAAGCCCCGC ((..(((....)))..))	36.3	-8.33
GCCTACGAAAGTAATGGC ((((((....)))..)))	45.3	-24.8
GAGTACACGAAAGTGCTC (((..(((....))))))	33.7	-14.9
GACGCCGAAAGGCGGTC ((((((....))).)))	64.9	-9.77
GCGCGGCGAAAGCCCAGC ((..(((....)))..))	57.5	-16
GTTGGGCGAAAGCCAAAC (((.(((....))).)))	56.9	-21.5
CGCAACGGAAACGTGCG (((.(((....))))))	56.5	-31.8
GCGATCGAAAGATCCCGC ((((((....)))..)))	37.1	-17.7
GGTGCAGGAAACTGCGCC ((.((((....)))).))	65.3	-34.3
GATCGGTCGGCCGATC ((((((....))))))	59.4	-45.8
GAGGGCGAAAGCCGTCTC ((((((....)))..)))	59	-20.4
GTCACACCGAAAGGTGAC (((..(((....))))))	41.1	-10.9
GCGCGTCGAAAGACCCGC (((.(((....))).)))	55.8	-37.3
GAGGACGAAAGTCAACTC ((((((....)))..)))	38.2	-19.7
GCTTCTCGAAAGAGGAGC (((.(((....))).)))	56.1	-36.1
GTATGGCGAAAGCCTTAC (((.(((....))).)))	48.2	-22.8
GATGGCGAAAGCCTTATC ((((((....)))..)))	25.9	-7.22
GTCGGCGAAAGCCTGAC ((((((....))).)))	56.9	-15.6
